From ChEMBL document CHEMBL1154096, “Design, synthesis and anticancer evaluation of novel tetrahydroquinoline derivatives containing sulfonamide moiety” (Eur J Med Chem, 2009)
≈ marks a conversion by molar mass, not a printed value.

Test system: MCF7
Assay: Cytotoxicity against human MCF7 cells after 48 hrs by SRB assay
Type: functional, cell-based
Conditions: MCF7, 48 h
How it was run: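 Cells seeded at 10⁴/well and left 24 h to attach. Compounds dissolved in DMSO, diluted in saline and added to the monolayer in triplicate wells per dose, then incubated 48 h at 37 °C in 5% CO₂. Cells were fixed and stained 30 min with 0.4% SRB in 1% acetic acid, washed four times with 1% acetic acid, and the dye recovered in Tris–EDTA. Absorbance was read, and surviving fraction plotted against concentration.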

Row | Structure (SMILES) | IC50
1 | Cc1c2c(nc3[nH]c(=S)n(-c4ccc(S(N)(=O)=O)cc4)c(=N)c13)CCCC2 | 0.95 µg/mL (≈ 2.37 µM)
2 | Cc1c2c(nc3[nH]c(=S)n(-c4ccc(S(=O)(=O)Nc5ncccn5)cc4)c(=N)c13)CC(C)(C)CC2=O | 9.19 µg/mL (≈ 17.6 µM)
3 | Cc1c2c(nc3[nH]c(=S)n(-c4ccc(S(=O)(=O)NC(=N)N)cc4)c(=N)c13)CCCC2 | 1.28 µg/mL (≈ 2.89 µM)
4 | Cc1c2c(nc3ncn(-c4ccc(S(N)(=O)=O)cc4)c(=N)c13)CC(C)(C)CC2=O | 1.5 µg/mL (≈ 3.65 µM)
5 | Cc1cc(NS(=O)(=O)c2ccc(-n3c(=S)[nH]c4nc5c(c(C)c4c3=N)CCCC5)cc2)no1 | 2.62 µg/mL (≈ 5.43 µM)
6 | Cc1c(C#N)c(/N=C/Nc2ccc(S(N)(=O)=O)cc2)nc2c1CCCC2 | > 10 µg/mL
7 | Cc1c2c(nc3[nH]c(=S)n(-c4ccc(S(=O)(=O)Nc5ncccn5)cc4)c(=N)c13)CCCC2 | 1.48 µg/mL (≈ 3.09 µM)
8 | Cc1cc(NS(=O)(=O)c2ccc(N/C=N/c3nc4c(c(C)c3C#N)CCCC4)cc2)no1 | 1.95 µg/mL (≈ 4.33 µM)
9 | Cc1c2c(nc3[nH]c(=S)n(-c4ccc(S(N)(=O)=O)cc4)c(=N)c13)CC(C)(C)CC2=O | 4 µg/mL (≈ 9.02 µM)
10 | Cc1c2c(nc3[nH]c(=S)n(-c4ccc(S(=O)(=O)NC(=N)N)cc4)c(=N)c13)CC(C)(C)CC2=O | 5.17 µg/mL (≈ 10.6 µM)
11 | Cc1cc(NS(=O)(=O)c2ccc(N/C=N/c3nc4c(c(C)c3C#N)C(=O)CC(C)(C)C4)cc2)no1 | 1.9 µg/mL (≈ 3.86 µM)
12 | Cc1cc(NS(=O)(=O)c2ccc(-n3c(=S)[nH]c4nc5c(c(C)c4c3=N)C(=O)CC(C)(C)C5)cc2)no1 | > 10 µg/mL
13 | Cc1cc(NS(=O)(=O)c2ccc(-n3cnc4nc5c(c(C)c4c3=N)C(=O)CC(C)(C)C5)cc2)no1 | 2.6 µg/mL (≈ 5.28 µM)
14 | Cc1c(C#N)c(/N=C/Nc2ccc(S(N)(=O)=O)cc2)nc2c1C(=O)CC(C)(C)C2 | 2.62 µg/mL (≈ 6.37 µM)
